Common to all, as to type: functional
The subject of one test is HT-29. Kind of test: Inhibitor activity against HT-29 (Human colon carcinoma)cell line with varying concentration of the drug for 72 hrs. The settings on record: HT-29, 72 h. The method in brief: (§1)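 Cells exposed 72 h to a range of drug concentrations; drug stocks prepared in ethanol. Growth read by in situ fixation and sulforhodamine B protein staining. GI50 is the concentration giving 50% growth inhibition. Each experiment's value comes from three wells on each of two separate plates (six wells); reported as mean ± SD over n experiments.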

Test [1] has as its system L1210. Kind of test: Inhibitor activity against L1210 (murine leukemia )cell line with varying concentration of the drug for 72 hrs. Particulars: Mus musculus, L1210, 72 h. The method in brief:
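Murine L1210 leukemia cells grown in RPMI 1640 with 10% FBS. Exposed 72 h to a range of drug concentrations; drug stocks in ethanol. Growth read by in situ fixation and sulforhodamine B staining. GI50 is the concentration giving 50% growth inhibition. Each value comes from six wells over two plates; reported as mean ± SD.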

The test system of test [2] is MCF7. Kind of test: Inhibitor activity against MCF-7(Human breast carcinoma)cell line with varying concentration of the drug for 72 hrs. The settings on record: MCF7, 72 h. The method in brief:
as §1

Test [3] relates to MCF7. Kind of test: Inhibitor activity against MCF-7/Adr (Human colon carcinoma)cell line with varying concentration of the drug for 72 hrs. Particulars: MCF7, 72 h, in the assay text read “Human breast carcinoma” for “Human colon carcinoma”. In outline: as §1
Test [4] has as its system L1210. The experiment in a line: Inhibitor activity against L1210/vmdr (transfected with a plasmid containing mdr1) cell line with varying concentration of the drug for 72 hrs. Particulars: Mus musculus, L1210, 72 h. In outline: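 L1210 leukemia transfected with human mdr1 (pHaMDR1/A), grown in RPMI 1640 with 10% FBS plus 0.06 µg/mL colchicine; colchicine removed one week before assay. Exposed 72 h to a range of drug concentrations (ethanol stocks). Sulforhodamine B staining after in situ fixation. GI50 is the concentration giving 50% growth inhibition, from six wells over two plates.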

The subject of the next test is A549. Kind of test: Inhibitor activity against A549 (Human lung carcinoma)cell line with varying concentration of the drug for 72 hrs. The settings on record: A549, 72 h. The method in brief:
as §1

Test [5] deals with P388. The experiment in a line: Inhibitor activity against P388/Adr (murine leukemia )cell line with varying concentration of the drug for 72 hrs. Particulars: Mus musculus, P388, 72 h. In outline:
as §1

Test [6] has as its system P388. Kind of test: Inhibitor activity against P388 (murine leukemia )cell line with varying concentration of the drug for 72 hrs. Particulars: Mus musculus, P388, 72 h. The method in brief: as §1
The subject of test [7] is Lewis lung carcinoma cell line. Kind of test: Inhibitor activity against Lewis lung (murine lung carcinoma)cell line with varying concentration of the drug for 72 hrs. Particulars: Mus musculus. In outline:
as §1

Consider `CCCCCCCCCCCCCCCCOC[C@H](CO[C@H]1O[C@@H](CO)[C@@H](O)[C@H](O)[C@H]1OC)OC`, for which the concentration for 50% growth inhibition (GI50) (in general, the concentration that inhibits growth by half) in the test with HT-29 was determined as 20 µM; in the test with L1210 [1], 15.5 µM; with MCF7 [2] it was 18.2 µM; in the test on MCF7 [3], 18.6 µM; with L1210 [4], 16.5 µM; in the test on A549, 15.6 µM.
`CCCCCCCCCCCCCCCCOC[C@H](CO[C@H]1C[C@@H](O)[C@H](O)[C@H](CO)O1)OC`: the GI50 in the test on HT-29 is 7.59 µM; in the test on L1210 [1] it was 7.02 µM; in the test with MCF7 [2] it was 6.93 µM; in the test on MCF7 [3] it was 12.8 µM; in the test on L1210 [4] it was 7.09 µM; in the test with A549, 9.9 µM. Also, the values for the GI50 (with P388 [5]; with P388 [6]; in [7]) were 10.2 µM, 12.7 µM and 11.1 µM, respectively.
As for `CCCCCCCCCCCCCCCCOC[C@H](CO[C@@H]1C[C@@H](O)[C@H](O)[C@H](CO)O1)OC`, the GI50 with HT-29 is 29.6 µM; in the test with L1210 [1] it was 18.8 µM; in the test with MCF7 [2] it was 24.4 µM; in the test with MCF7 [3], 24.4 µM; in the test on L1210 [4], 26.9 µM; in the test with A549 it was 19.7 µM.
Take `CCCCCCCCCCCCCCCCCCOC[C@H](COP(=O)([O-])OCC[N+](C)(C)C)OC` [(R)-EDELFOSINE]: the GI50 in the test on HT-29 was found to be 2.2 µM; in the test on L1210 [1] it was 3.32 µM; in the test with MCF7 [2], 9.66 µM; in the test on MCF7 [3], 30.4 µM; in the test on L1210 [4], 11 µM; in the test with A549, 5.05 µM. Besides, the GI50 came out at 6.39 µM in the test on P388 [5], 4.33 µM in the test on P388 [6] and 30.2 µM in test [7].
With `CCCCCCCCCCCCCCCCOC[C@H](CO[C@@H]1O[C@@H](CO)[C@@H](O)[C@H](O)[C@@H]1O)OC`, the GI50 in the test with HT-29 stood at 23.2 µM; in the test on L1210 [1], 16.2 µM; with MCF7 [2], 21.7 µM; in the test on MCF7 [3], 23.3 µM; with L1210 [4], 18.9 µM; in the test on A549 it was 18.1 µM.
For `CCCCCCCCCCCCCCCCOC[C@H](CO[C@@H]1O[C@@H](CO)[C@@H](O)[C@H](O)[C@@H]1OC)OC`, the GI50 with MCF7 [2] is 23.1 µM; with MCF7 [3] it was 21.8 µM; in the test on A549, 18.3 µM; with P388 [5], 29.3 µM; in the test with P388 [6] it was 18.1 µM; in test [7], 26 µM.

For the origin of these results see ChEMBL document CHEMBL1129274, “Synthesis and growth inhibitory properties of glycosides of 1-O-hexadecyl-2-O-methyl-sn-glycerol, analogs of the antitumor ether lipid ET-18-OCH3 (edelfosine)” (1996).
